In ChEMBL document CHEMBL1149200, “Toxic effects of natural piperine and its derivatives on epimastigotes and amastigotes of Trypanosoma cruzi” (Bioorg Med Chem Lett, 2004):

Columns and labels:
[1] = test system: Trypanosoma cruzi; assay: In vitro growth inhibition of epimastigotes of Trypanosoma cruzi; assay type: functional, organism-based
How it was run: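 Y-strain epimastigotes were grown in axenic culture and proliferation was measured. Compounds came from 10 mg mL-1 DMSO stocks, diluted 1:2 serially in medium to final levels of 0.76–25, each in triplicate. IC50 was derived by linear regression.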

[2] = test system: Trypanosoma cruzi; assay: In vitro growth inhibition of amastigotes of Trypanosoma cruzi; assay type: functional, organism-based
How it was run: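 Intracellular amastigotes, Y-strain, in in vitro infected murine peritoneal macrophages. Compounds were held as 10 mg mL-1 DMSO stocks and serially diluted in medium before use. Read-out was the reduction in intracellular amastigote number. IC50 was obtained by linear regression.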

IC50 [1] | IC50 [2] | SMILES
14.8 µM | 7.77 µM | CC(C)N(C(=O)/C=C/C=C/c1ccc2c(c1)OCO2)C(C)C
10.7 µM | 7.4 µM | O=C(/C=C/C=C/C=C/c1ccc2c(c1)OCO2)N1CCCCC1
> 81.4 µM |  | O=C(/C=C/C=C/c1ccc2c(c1)OCO2)NCc1ccccc1
> 83.3 µM |  | CN1CCN(C(=O)/C=C/C=C/c2ccc3c(c2)OCO3)CC1
17.5 µM | 9.63 µM | C(/C=C/c1ccc2c(c1)OCO2)=C\CN1CCCCC1
> 83.3 µM |  | O=C(/C=C/C=C/c1ccc2c(c1)OCO2)OC1CCCCC1
> 95.8 µM |  | O=C(/C=C/c1ccc2c(c1)OCO2)N1CCOCC1
56.1 µM | 5.71 µM | O=C(/C=C/C=C/c1ccc2c(c1)OCO2)N1CCOCC1
> 115 µM |  | O=C(O)/C=C/C=C/c1ccc2c(c1)OCO2 [PIPERIC ACID]
> 96.5 µM |  | O=C(/C=C/c1ccc2c(c1)OCO2)N1CCCCC1 [ILEPCIMIDE]
19.4 µM | 11.5 µM | O=C(CCCCc1ccc2c(c1)OCO2)N1CCCCC1 [TETRAHYDROPIPERINE]
> 65.6 µM |  | COc1ccc(CCNC(=O)/C=C/C=C/c2ccc3c(c2)OCO3)cc1OC

SMILES | IC50 [1] | IC50 [2]
O=C(Cn1ccnc1[N+](=O)[O-])NCc1ccccc1 [BENZNIDAZOLE] |  | 2.58 µM
